Source: ChEMBL document CHEMBL3045447, “Isolation and structural elucidation of eight new related analogues of the mycotoxin (-)-botryodiplodin from Penicillium coalescens” (2007)

Tests used:
Assay type in all cases: functional
Oncopeltus fasciatus = assay: Insecticidal activity against Oncopeltus fasciatus fourth-instar larvae assessed as insect mortality measured after 72 hr post compound application
Outline: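 Treated nymphs confined in a 9 cm Petri dish with food and water ad libitum. Acetone-only controls run in parallel. Acute toxicity scored as dead insects after 72 h, in triplicate. LD50 (µg/nymph) from linear regression of probit mortality on log dose.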

Trichothecium roseum = assay: Antifungal activity against Trichothecium roseum CECT 2410 at 5 ug/disk after 72 hr by paper disk agar diffusion assay; details: CECT 2410, 72 h, read-out: IZ
Outline: (§1)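 Paper disk–agar diffusion, triplicate. Fungus grown on PDA 7 days at 28 °C. Conidia suspended at ca. 10^6/mL in 0.05% Tween 80. 1 mL seeded into 15 mL PDA. After solidification, four 0.5 cm paper disks loaded with test product. Inhibition zone (mm) read at 72 h. Solvent-only disks as negative control; benomyl disks, dose set per species, as positive control.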

Penicillium italicum = assay: Antifungal activity against Penicillium italicum CECT 2294 at 0.2 ug/disk after 72 hr by paper disk-agar diffusion assay; details: CECT 2294, 72 h, read-out: IZ; outline: as §1
[1] = tested on: Colletotrichum gloeosporioides; assay: Antifungal activity against Colletotrichum gloeosporioides CECT 2859 at 0.5 ug/disk after 72 hr by paper disk-agar diffusion assay; details: CECT 2859, 72 h, read-out: IZ; outline: as §1
[2] = tested on: Fusarium oxysporum f. sp. niveum; assay: Antifungal activity against Fusarium oxysporum f. sp. niveum CCM 259 at 5 ug/disk after 72 hr by paper disk-agar diffusion assay; details: CCM 259, 72 h, read-out: IZ; outline: as §1
[3] = tested on: Phytophthora citrophthora; assay: Antifungal activity against Phytophthora citrophthora CECT 2353 at 1.5 ug/disk after 72 hr by paper disk agar diffusion assay; details: CECT 2353, 72 h, read-out: IZ; outline: as §1
Trichoderma viride = assay: Antifungal activity against Hypocrea rufa CECT 2423 at 1 ug/disk after 72 hr by paper disk agar diffusion assay; details: CECT 2423, 72 h, read-out: IZ; outline: as §1
Fusarium culmorum = assay: Antifungal activity against Fusarium culmorum CECT 2148 at 10 ug/disk after 72 hr by paper disk agar diffusion assay; details: CECT 2148, 72 h, read-out: IZ; outline: as §1
[4] = tested on: Fusarium oxysporum f. sp. gladioli; assay: Antifungal activity against Fusarium oxysporum f. sp. gladioli CCM 233 at 10 ug/disk after 72 hr by paper disk agar diffusion assay; details: CCM 233, 72 h, read-out: IZ; outline: as §1
Aspergillus parasiticus = assay: Antifungal activity against Aspergillus parasiticus CECT 2681 at 1 ug/disk after 72 hr by paper disk agar diffusion assay; details: CECT 2681, 72 h, read-out: IZ; outline: as §1
Verticillium dahliae [5] = assay: Antifungal activity against Verticillium dahliae CCM 269 at 0.25 ug/disk after 72 hr by paper disk-agar diffusion assay; details: CCM 269, 72 h, read-out: IZ; outline: as §1
Escherichia coli = assay: Antibacterial activity against Escherichia coli CECT 405 at 0.2 mg/disk after 24 hr by paper disk agar diffusion assay
Outline: (§2)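 Paper disk–agar diffusion, triplicate. Each bacterium grown 24 h in Nutrient Broth at 28 °C or 37 °C, per organism. 1 mL suspension inoculated into a plate, then 15 mL Plate Count Agar added. Five loaded disks placed after solidification. Plates incubated 24 h dark at 28 or 37 °C. Halo measured. Solvent-only disks as negative control; tetracycline chlorhydrate as positive control.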

Staphylococcus aureus = assay: Antibacterial activity against Staphylococcus aureus CECT 86 at 0.2 mg/disk after 24 hr by paper disk agar diffusion assay; outline: as §2
Bacillus cereus = assay: Antibacterial activity against Bacillus cereus CECT 148 at 0.2 mg/disk after 24 hr by paper disk agar diffusion assay; outline: as §2
[6] = tested on: Pectobacterium carotovorum; assay: Antibacterial activity against Pectobacterium carotovorum CECT 225 at 0.2 mg/disk […] by paper disk-agar diffusion assay
Enterococcus faecalis = assay: Antibacterial activity against Enterococcus faecalis CECT 481 at 0.2 mg/disk after 24 hr by paper disk agar diffusion assay; outline: as §2
Ceratitis capitata = assay: Insecticidal activity against Ceratitis capitata 2 to 3 days old adult male flies assessed as insect mortality measured after 10 days post compound application
Outline: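 Topical dose in 1 µL acetone applied by micropipet to the ventral abdomen of ice-anaesthetised 2–3-day-old adults, five males plus five females per group. Controls got acetone alone. Flies kept in a netted box with diet and water ad libitum. Mortality scored every 24 h for 10 days, in triplicate. LD50 from probit of mortality vs log dose.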

Verticillium dahliae [7] = assay: Antifungal activity against Verticillium dahliae CCM 269 at 0.2 mg/disk after 72 hr by paper disk-agar diffusion assay; outline: as §1
[8] = tested on: Phytophthora citrophthora; assay: Antifungal activity against Phytophthora citrophthora CECT 2353 at 0.2 mg/disk after 72 hr by paper disk agar diffusion assay; outline: as §1

CC(=O)[C@@H]1CO[C@@H](O[C@@H]2OC[C@@H](C(C)=O)[C@H]2C)[C@@H]1C [(-)-BOTRYODIPLODIN DIMER]
LD50 (Oncopeltus fasciatus): >15 µg

CCCCNC(=O)n1c(NC(=O)OC)nc2ccccc21 [BENOMYL]
zone of inhibition at 5 µg/disc (Trichothecium roseum): 29.7 mm
zone of inhibition at 0.2 µg/disc (Penicillium italicum): 16.7 mm
zone of inhibition at 0.5 µg/disc [1]: 26.7 mm
zone of inhibition at 5 µg/disc [2]: 17.3 mm
zone of inhibition at 1.5 µg/disc [3]: 17.1 mm
zone of inhibition at 1 µg/disc (Trichoderma viride): 12.3 mm
zone of inhibition at 10 µg/disc (Fusarium culmorum): 19 mm
zone of inhibition at 10 µg/disc [4]: 9.33 mm
zone of inhibition at 1 µg/disc (Aspergillus parasiticus): 8.33 mm
zone of inhibition at 0.25 µg/disc (Verticillium dahliae [5]): 14.3 mm

CN(C)[C@@H]1C(O)=C(C(N)=O)C(=O)[C@@]2(O)C(O)=C3C(=O)c4c(O)cccc4[C@@](C)(O)[C@H]3C[C@@H]12.Cl [TETRACYCLINE HYDROCHLORIDE]
inhibition zone (IZ) (Escherichia coli): 24 mm
inhibition zone (IZ) (Staphylococcus aureus): 16.67 mm
inhibition zone (IZ) (Bacillus cereus): 18.33 mm
inhibition zone (IZ) [6]: 34.67 mm
inhibition zone (IZ) (Enterococcus faecalis): 31.67 mm

C=C(C(C)=O)[C@@H](C)CO[C@@H]1OC[C@@H](C(C)=O)[C@H]1C [(-)-2-EPI-BOTRYODIPLODINENONE]
LD50 (Oncopeltus fasciatus): >15 µg

CC(=O)O[C@@H]1OC[C@@H](C(C)=O)[C@H]1C (relative stereo) [Botryodiplodin acetate]
LD50 (Oncopeltus fasciatus): 12.19 µg

CC(=O)[C@@H]1COC(O)[C@@H]1C (single isomer, unassigned; (-)) [(-)-BOTRYODIPLODIN]
LD50 (Oncopeltus fasciatus): 5.55 µg
LD50 (Ceratitis capitata): 12.9 µg
inhibition zone (IZ) (Staphylococcus aureus): 13.53 mm
inhibition zone (IZ) (Verticillium dahliae [7]): 17.31 mm
inhibition zone (IZ) [8]: 8.21 mm
